# Reference: PubChem BioAssay AID504407 (Broad Institute, 2011)
# Unmarked numbers belong to inactive results.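 The calls were made as follows: active = cytochrome c release activity at 50 µM, scaled between control wells and rounded, of 10% or more; inactive = the rest.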
# Experiment: cytochrome c release from parental CHL-1 mitochondria, counter-screen for A1 inhibitor project, biochemical, CHL-1 wild type, cytochrome c ELISA, dry powder (AID 504407)
# Settings: CHL-1 isolated mitochondria, at 50 µM, stronger effect = higher value
# Method in brief: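 Material: isolated mitochondria from wild-type CHL-1 cells. Medium: AT buffer, 80 mM KCl. Incubation: 30 min compound treatment, 30 °C. Technique: ELISA absorbance at 450 nm, 540 nm corrected. Measure: released cytochrome c in supernatant. Benchmarks: DMSO-treated negative controls, tBid-treated positive controls.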
smiles,measurement,value
Cn1c(=O)c([N+](=O)[O-])c(Cl)c2ccccc21,cytochrome c release activity,0.1%
